# Compound activity deposited in PubChem by several laboratories.
# PolyA inhibitor – yeast polyadenylation inhibition. S. cerevisiae SKY197-pL101 polyadenylation reporter, beta-gal luminescence; efflux-impaired pdr1/pdr3 knockout yeast; score 100 = 6 SD above DMSO. activity score, % at 12 µM. 300,000 compounds, 0.02% hits;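 active = lowest replicate activity score at least 50, where 100 means six control SD above control mean; inconclusive = lowest score under 50 but half or more replicates reach 50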;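 also: yeast exposed to compound for 9 h at 30 °C; higher score means more reporter readthrough which indicates perturbed polyadenylation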
# NALP1 inh – inhibitors of NALP1 inflammasome in yeast; 280,000 compounds, 0.61% hits; S. cerevisiae NALP1/ASC/caspase-1 growth, X-gal OD620, 72 h; inhibition, % at 10 µM; in the data active = inhibition mostly above about 24%, no sharp cut-off; inactive = mostly below about 32%
# Calb FLC – C. albicans growth modulation with fluconazole. C. albicans CaCi-2 (fluconazole-resistant clinical isolate) + fluconazole, Alamar Blue growth, 48 h. growth inhibition, % (no concentration beside the values). 300,000 compounds, 0.57% hits. AID 1979;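 active = growth inhibition above about 58% in most replicates, limit read from the data, passing the limit was not always enough; inconclusive = exactly half the replicates above a set limit; inactive = most replicates below a set limit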;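 also: all wells also contain fluconazole at 8 µg/ml as a sub-toxic cotreatment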
# T cruzi inh – blocks replication of Trypanosoma cruzi. T. cruzi beta-gal in NIH3T3, luminescence, 90 h. inhibition, % (no concentration beside the values). 300,000 compounds, 1.4% hits;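 active = mean inhibition across valid replicates above about 55%, limit read from the data; inconclusive = mean below that limit but half or more replicates reach it; inactive = mean below it, under half of replicates reach it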;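 also: signal also drops with host cell toxicity which is not excluded here; higher percent means less beta-gal luminescence so fewer parasites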
#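 System: Mouse NIH/3T3 fibroblasts infected with β-gal-expressing T. cruzi Tulahuen C4 | Quantity: NIH/3T3 cells, 5,000 per well | Reagent: 5000 reporter trypomastigotes per well | Dosing: Compound pinned at 50 nL/well, DMSO | Schedule: 3 h host attachment, then at least 90 h co-culture | Detection: GalScreen luminescence, 60 min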
# NLRP3 yeast inh – blocks the NALP3 inflammasome reconstituted in yeast | Yeast reconstituted NLRP3/ASC/caspase-1, beta-gal luminescence, 24 h | inhibition, % at 10 µM | 330,000 compounds, 0.39% hits;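 active = inhibition of 50% or more; inactive = inhibition below 50%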
# L major viab – inhibitors of Leishmania major promastigote growth. Leishmania major promastigotes, resazurin fluorescence viability. inhibition, % at 10 µM. 200,000 compounds, 9% hits; in the data active = inhibition above about 50%;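 also: promastigotes grown with compound for 44 hours at 28 °C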
# Hits are given with their value; n = inactive; u = inconclusive; x = no result shown. Many of the other results were omitted from the sample, so hits are more common in it than they were.
SMILES,PolyA inhibitor,NALP1 inh,Calb FLC,T cruzi inh,NLRP3 yeast inh,L major viab
Cc1cc(C)cc(NC(=O)C(Sc2ncnc3ccccc23)c2ccccc2)c1 (stereo unspecified),n,n,n,n,n,57
COC(=O)c1ccccc1NC(=S)N1CCN(C2CCCCC2)CC1,n,n,n,n,n,n
COc1ccc(-c2cn(Cc3ccc(C(N)=O)cc3)c(CCN)n2)cc1,x,x,x,x,n,x
COc1ccc(/C=C/c2cccc[n+]2C)c(O)c1,n,n,n,n,n,x
O=C(N[C@@H](Cc1ccccc1)C(=O)N1CCN(S(=O)(=O)c2ccccc2F)CC1)c1ccco1,x,x,x,x,n,x
COc1cc([C@H]2[C@@H]3CCCC[C@]3(O)CCN2CC(=O)Nc2ccc(C)cc2C)ccc1O,n,n,n,n,n,65
CCCCN1C=CC(=C2C(=O)c3ccccc3C2=O)C=C1,n,n,n,n,n,53.0
COc1ccc(C2CC(c3ccccc3)=NN2C(=O)CN2CCN(Cc3ccccc3)CC2)cc1 (stereo unspecified),n,n,n,n,n,54
COc1ccc(S(=O)(=O)Nc2ccccc2OC)cc1NC(=O)Cc1cccs1,n,n,n,n,n,100
COC(=O)c1cnn(-c2ccc(C)c(C)c2)c1-n1cccc1,n,n,n,n,n,65
COc1ccc2cc3cc(C(=O)NC(C)C)oc3nc2c1,n,n,n,n,n,88.5
Cc1nn(-c2ccccc2)c(C)c1/C=N/NC(=O)c1cc(-c2ccccc2)n[nH]1,n,x,n,n,n,88.2
O=C(C1CCC(Cn2c(=S)[nH]c3ccccc3c2=O)CC1)N1CCOCC1 (stereo unspecified),n,n,n,n,n,n
COC(=O)c1ccc(-n2c(C)cc(C(=O)CSc3cccc[n+]3[O-])c2C)cc1,n,n,n,n,n,98
O=c1c([N+](=O)[O-])c(NCCN2CCCCCC2)c2ccccc2n1-c1ccccc1,n,n,n,n,n,n
Cc1ccc(C(=O)OCC(=O)N2CCOCC2)cc1,n,n,n,n,n,x
O=C(C1CCC(Cn2c(=O)[nH]c3ccccc3c2=O)CC1)N1CCN(c2ccccc2)CC1 (stereo unspecified),n,n,n,n,n,n
Cc1ccc(C)c(NC(=O)CN(C)C(=O)c2ccc(-c3cccc(C(F)(F)F)c3)o2)c1,n,x,n,n,n,x
Cc1cc(C)c(NC(=O)CN2C(=O)NC3(CCCCC3)C2=O)c(C)c1,n,n,n,n,n,n
Cc1ccc(OCC(O)CN2CCN(Cc3ccc4c(c3)OCO4)CC2)cc1C (stereo unspecified),n,n,n,n,n,91.4
O=C(NCc1ccco1)C1CCCN1C(=O)Nc1ccccc1[N+](=O)[O-] (stereo unspecified),n,n,n,n,n,x
N#CCSc1nc2sc3c(c2c(=O)n1C1CCCCC1)CCCC3,n,n,n,n,n,56
CCSc1nc2sc3c(c2c(=O)n1C1CCCCC1)CCN(C)C3,x,n,x,x,x,x
CC1=NOC(=O)/C1=C\c1ccc(-c2ccc(Br)cc2C(=O)O)o1,n,n,n,n,n,n
Cc1cccn2c(=O)c3cc(C(=O)N4CCCCC4C)sc3nc12 (stereo unspecified),x,x,x,x,n,x
SMILES,PolyA inhibitor,NALP1 inh,Calb FLC,T cruzi inh,NLRP3 yeast inh,L major viab
CC(=O)C(Cc1ccccc1)NC(=O)CN1CCc2ccccc2C1 (stereo unspecified),n,n,n,n,n,n
CCOC(=O)c1cnc2ccc(OC)cc2c1NCc1ccccc1,n,n,n,n,n,68.6
CC1CCN(CC(O)COc2ccc(-c3ccccc3)cc2)CC1 (stereo unspecified),n,n,n,n,n,x
CCC(c1nnnn1Cc1cccs1)N1CCN(C(=O)c2ccco2)CC1 (stereo unspecified),n,n,n,n,n,n
C/C(=N\Nc1nc2ccccc2[nH]1)c1ccc(C)o1,n,n,n,n,n,65
O=S(=O)(NCCOc1ccccc1)c1ccc2ccccc2c1,n,n,n,n,n,n
CCn1c2ccccc2c2cc(/C=N/NC(=O)c3ccc(O)cc3)ccc21,n,n,n,n,n,67.1
CC(C)(C)Nc1nc(NC(C)(C)C)nc(-n2ccnc2)n1,x,n,x,x,n,98
O=C(Nc1ccc(N2CCN(C(=O)c3ccco3)CC2)c(Cl)c1)c1cc2ccccc2o1,n,n,n,55,n,96
Cc1ccc(S(=O)(=O)N(C)c2ccc(OCC(=O)Nc3nc(-c4ccccc4)cs3)cc2)cc1,n,n,n,n,n,89.3
c1ccc(C(c2ccccc2)c2noc(CN3CCC(c4ccncc4)CC3)n2)cc1,n,n,n,60.7,n,90.2
CS/C(=N\S(=O)(=O)c1cccs1)NC(=O)CSc1nc2ccccc2s1,n,n,n,n,n,n
O=C(NNc1ccccc1Br)C(O)(c1cccc(C(F)(F)F)c1)c1cccc(C(F)(F)F)c1,n,n,n,n,n,n
CC(=O)c1nc(N2C(=O)CC(Cc3cccc(C)c3)C2=O)sc1C (stereo unspecified),n,n,n,n,n,n
CCN(Cc1ccncc1)C(=O)c1cc(COc2c(C)cccc2C)on1,n,n,n,57,n,x
COc1ccc(S(=O)(=O)N2CCCC(C(=O)NCc3ccncc3)C2)cc1Cl (stereo unspecified),n,26,n,n,n,n
CN(C)CCNC(=O)CNC(=S)N(Cc1ccccc1)Cc1cccnc1,n,n,n,n,n,n
CC(C)(C)C(=O)/C=c1\[nH]c(=O)/c(=C\c2ccc(C#N)cc2)s1,n,n,n,n,n,60.2
Cc1cccc(NC(=S)NC2CCSc3ccccc32)c1 (stereo unspecified),n,n,n,n,n,x
CCN(CC(=O)NC(C)C)C(=O)c1ccc(Cl)cc1,n,n,n,n,x,n
COC(=O)c1ccccc1NC(=O)CSc1nc(N)cc(N)n1,n,32,n,n,n,n
COC(=O)C(CCSC)NC(=O)C12CC3CC(CC(C3)C1)C2 (stereo unspecified),n,n,n,n,n,95
O=C(Nc1ccc(Cl)cc1)OC(CN1CCCCC1)C(F)(F)F (stereo unspecified),n,25,n,n,n,n
COC(C(=O)Nc1ccnn1C1CCN(Cc2cnn(C)c2)CC1)c1ccccc1 (stereo unspecified),n,n,n,n,n,x
COc1ccccc1C(c1nnnn1C(C)C)N1CCN(C(=O)c2ccco2)CC1 (stereo unspecified),n,n,n,n,n,x
SMILES,PolyA inhibitor,NALP1 inh,Calb FLC,T cruzi inh,NLRP3 yeast inh,L major viab
COc1ccc(C2SCCN2C(=S)Nc2cccc(Cl)c2)cc1 (stereo unspecified),n,n,n,n,n,79.7
COc1ccc(C(=O)NC2CCCCC2)cc1S(=O)(=O)N1CCOCC1,n,n,n,n,n,x
COC(=O)c1cc(OC)c(OC)cc1NC(=S)N1CCN(C/C=C/c2ccccc2)CC1,n,n,n,n,n,99.4
Cc1ccc(NC(=O)c2ccccc2NS(=O)(=O)c2ccc(Cl)s2)cc1,n,n,78.5,n,n,52.7
COc1ccc(NC(=S)NC(NC(=O)c2cccc3ccccc23)C(Cl)(Cl)Cl)c([N+](=O)[O-])c1 (stereo unspecified),n,n,n,67.5,n,n
COc1cc(NC(=O)C2=C(N3CCOCC3)/C(=C/c3ccc(Cl)cc3)CC2)cc(OC)c1OC,n,n,n,n,n,n
Cc1cc(C)c(C#N)c(SCC(=O)NC(C)(C)C)n1,n,n,n,n,n,n
N#Cc1cc(O)c(-n2nnc3ccccc32)cc1C#N,n,n,n,n,n,n
Cc1ccc(NC(=O)C(C)c2ccc([N+](=O)[O-])cc2)cc1Cl (stereo unspecified),n,n,n,n,n,56
